# Assay results as given in ChEMBL document CHEMBL1158491, “Inhibitors of the hepatitis C virus NS3 protease with basic amine functionality at the P3-amino acid N-terminus: discovery and optimization of a new series of P2-P4 macrocycles” (J Med Chem, 2009).
# Test system: not listed separately
# Experiment: AUC (0 to 4 hrs) in Sprague-Dawley rat at 5 mg/kg, po
# Assay type: ADME, organism-based
# Design: time < 4 hr, dose 5 mg/kg, route oral
# Settings: plasma
# In short: (§1)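 Oral dosing in male Sprague-Dawley rats, PEG400 vehicle; plasma exposure as AUC 0–4 h; liver tissue concentration taken at the 4 h time point. Doses of 3–4 mg/kg were normalized to 5 mg/kg by linear adjustment.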
row,AUC(0-t) at 4 h [µM·h],Compound
1,< 0.1,C=C[C@@H]1C[C@]1(NC(=O)[C@@H]1C[C@@H]2CN1C(=O)[C@H](C1CCCCC1)N(C)[C@H](C)CCCCCCc1cccc3c1CN(C3)C(=O)O2)C(=O)NS(=O)(=O)C1CC1
2,< 0.1,C=C[C@@H]1C[C@]1(NC(=O)[C@@H]1C[C@@H]2CN1C(=O)[C@H](C1CCCC1)N[C@H](C)CCCC/C=C/c1cccc3c1CN(C3)C(=O)O2)C(=O)NS(=O)(=O)C1CC1
3,< 0.1,C=C[C@@H]1C[C@]1(NC(=O)[C@@H]1C[C@@H]2CN1C(=O)[C@H](C1CCCCC1)N[C@H](C)CCCCCCc1cccc3c1CN(C3)C(=O)O2)C(=O)NS(=O)(=O)C1CC1

# Test system: not listed separately
# Experiment: AUC (0 to 4 hrs) in Sprague-Dawley rat at 4 mg/kg, po
# Assay type: ADME, organism-based
# Design: time < 4 hr, dose 4 mg/kg, route oral
# Settings: plasma
# In short: as §1
row,AUC(0-t) at 4 h [µM·h],Compound
1,< 0.1,C=C[C@@H]1C[C@]1(NC(=O)[C@@H]1C[C@@H]2CN1C(=O)[C@H](C1CCCCC1)N(C)[C@H](C)CCCCCCc1cccc3c1CN(C3)C(=O)O2)C(=O)NS(=O)(=O)C1CC1
2,< 0.1,C=C[C@@H]1C[C@]1(NC(=O)[C@@H]1C[C@@H]2CN1C(=O)[C@H](C1CCCC1)N[C@H](C)CCCCCCc1cccc3c1CN(C3)C(=O)O2)C(=O)NS(=O)(=O)C1CC1

# Test system: Hepatitis C virus
# Experiment: Inhibition of HCV 1b NS3 protease by time-resolved fluorescence assay
# Design: species or system Hepatitis C virus subtype 1b
# Settings: not given
# In short: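 Recombinant genotype 1b NS3 protease measured by time-resolved fluorescence assay; Ki determined.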
row,Compound,Ki [nM]
1,C=C[C@@H]1C[C@]1(NC(=O)[C@@H]1C[C@@H]2CN1C(=O)[C@H](C1CCCCC1)N(C)[C@H](C)CCCCCCc1cccc3c1CN(C3)C(=O)O2)C(=O)NS(=O)(=O)C1CC1,0.35
2,C=C[C@@H]1C[C@]1(NC(=O)[C@@H]1C[C@@H]2CN1C(=O)[C@H](C1CCCC1)N[C@H](C)CCCC/C=C/c1cccc3c1CN(C3)C(=O)O2)C(=O)NS(=O)(=O)C1CC1,0.29
3,C=C[C@@H]1C[C@]1(NC(=O)[C@@H]1C[C@@H]2CN1C(=O)[C@H](C1CCCC1)N[C@H](C)CCCCCCc1cccc3c1CN(C3)C(=O)O2)C(=O)NS(=O)(=O)C1CC1,0.1
4,C=C[C@@H]1C[C@]1(NC(=O)[C@@H]1C[C@@H]2CN1C(=O)[C@H](C(C)C)N[C@@H](C(F)(F)F)CCCCCCc1cccc3c1CN(C3)C(=O)O2)C(=O)NS(=O)(=O)C1CC1,5.7
5,C=C[C@@H]1C[C@]1(NC(=O)[C@@H]1C[C@@H]2CN1C(=O)[C@H](C1CCCCC1)N[C@H](C)CCCCCCc1cccc3c1CN(C3)C(=O)O2)C(=O)NS(=O)(=O)C1CC1,0.06
6,C=C[C@@H]1C[C@]1(NC(=O)[C@@H]1C[C@@H]2CN1C(=O)[C@H](C(C)C)NC(=O)OCCC/C=C/c1cccc3c1CN(C3)C(=O)O2)C(=O)NS(=O)(=O)C1CC1,0.04
7,"C=C[C@@H]1C[C@]1(NC(=O)[C@@H]1C[C@@H]2CN1C(=O)C(C(C)C)NC(C(F)(F)F)CCCCCCc1cccc3c1CN(C3)C(=O)O2)C(=O)NS(=O)(=O)C1CC1 (single isomer, unassigned)",1.1
8,"C=C[C@@H]1C[C@]1(NC(=O)[C@@H]1C[C@@H]2CN1C(=O)C(C(C)C)NCC(F)(F)CCCCCc1cccc3c1CN(C3)C(=O)O2)C(=O)NS(=O)(=O)C1CC1 (single isomer, unassigned)",0.35

# Test system: not listed separately
# Experiment: Drug level in Sprague-Dawley rat liver at 5 mg/kg, po after 4 hrs
# Assay type: ADME, organism-based
# Design: dose 5 mg/kg, route oral
# Settings: read-out: Drug uptake
# In short: as §1
row,concentration at 4 h [nM],Compound
1,560,C=C[C@@H]1C[C@]1(NC(=O)[C@@H]1C[C@@H]2CN1C(=O)[C@H](C1CCCCC1)N(C)[C@H](C)CCCCCCc1cccc3c1CN(C3)C(=O)O2)C(=O)NS(=O)(=O)C1CC1
2,260,C=C[C@@H]1C[C@]1(NC(=O)[C@@H]1C[C@@H]2CN1C(=O)[C@H](C1CCCC1)N[C@H](C)CCCC/C=C/c1cccc3c1CN(C3)C(=O)O2)C(=O)NS(=O)(=O)C1CC1

# Species: Homo sapiens
# Experiment: Fraction unbound in human plasma
# Settings: not given
row,fraction unbound,Compound
1,0.019,"C=C[C@@H]1C[C@]1(NC(=O)[C@@H]1C[C@@H]2CN1C(=O)C(C(C)C)NC(C(F)(F)F)CCCCCCc1cccc3c1CN(C3)C(=O)O2)C(=O)NS(=O)(=O)C1CC1 (single isomer, unassigned)"

# Test system: not listed separately
# Experiment: Drug level in Sprague-Dawley rat liver at 4 mg/kg, po after 4 hrs
# Assay type: ADME, organism-based
# Design: dose 4 mg/kg, route oral
# Settings: read-out: Drug uptake
# In short: as §1
row,concentration at 4 h [nM],Compound
1,560,C=C[C@@H]1C[C@]1(NC(=O)[C@@H]1C[C@@H]2CN1C(=O)[C@H](C1CCCCC1)N(C)[C@H](C)CCCCCCc1cccc3c1CN(C3)C(=O)O2)C(=O)NS(=O)(=O)C1CC1
2,< 100,C=C[C@@H]1C[C@]1(NC(=O)[C@@H]1C[C@@H]2CN1C(=O)[C@H](C1CCCC1)N[C@H](C)CCCCCCc1cccc3c1CN(C3)C(=O)O2)C(=O)NS(=O)(=O)C1CC1

# Test system: Hepatitis C virus
# Experiment: Antiviral activity against HCV 1b infected in human HuH7 cells by replicon assay in presence of 50% normal human plasma
# Assay type: functional, organism-based, Hepacivirus hominis
# Settings: genotype 1b, Huh-7, Plasma
# In short: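 Genotype 1b subgenomic replicon in HUH-7 cells run under high-serum conditions (50% normal human serum). Read-out is cellular HCV RNA; EC50 reported.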
row,Compound,EC50 [nM]
1,"C=C[C@@H]1C[C@]1(NC(=O)[C@@H]1C[C@@H]2CN1C(=O)C(C(C)C)NC(C(F)(F)F)CCCCCCc1cccc3c1CN(C3)C(=O)O2)C(=O)NS(=O)(=O)C1CC1 (single isomer, unassigned)",320
2,"C=C[C@@H]1C[C@]1(NC(=O)[C@@H]1C[C@@H]2CN1C(=O)C(C(C)C)NCC(F)(F)CCCCCc1cccc3c1CN(C3)C(=O)O2)C(=O)NS(=O)(=O)C1CC1 (single isomer, unassigned)",100

# Test system: Hepatitis C virus
# Experiment: Antiviral activity against HCV 1b infected in human HuH7 cells by replicon assay in presence of 10% fetal bovine serum
# Assay type: functional, organism-based, Hepacivirus hominis
# Settings: genotype 1b, Huh-7
# In short: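 Subgenomic genotype 1b HCV RNA replicon in HUH-7 cells, modified Bartenschlager procedure, run with 10% fetal bovine serum. Read-out is cellular HCV RNA, confirmed in a separate assay using an anti-NS3 monoclonal antibody; EC50 derived.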
row,Compound,EC50 [nM]
1,C=C[C@@H]1C[C@]1(NC(=O)[C@@H]1C[C@@H]2CN1C(=O)[C@H](C1CCCCC1)N(C)[C@H](C)CCCCCCc1cccc3c1CN(C3)C(=O)O2)C(=O)NS(=O)(=O)C1CC1,3
2,C=C[C@@H]1C[C@]1(NC(=O)[C@@H]1C[C@@H]2CN1C(=O)[C@H](C1CCCC1)N[C@H](C)CCCCCCc1cccc3c1CN(C3)C(=O)O2)C(=O)NS(=O)(=O)C1CC1,0.7
3,C=C[C@@H]1C[C@]1(NC(=O)[C@@H]1C[C@@H]2CN1C(=O)[C@H](C(C)C)N[C@@H](C(F)(F)F)CCCCCCc1cccc3c1CN(C3)C(=O)O2)C(=O)NS(=O)(=O)C1CC1,470
4,C=C[C@@H]1C[C@]1(NC(=O)[C@@H]1C[C@@H]2CN1C(=O)[C@H](C1CCCCC1)N[C@H](C)CCCCCCc1cccc3c1CN(C3)C(=O)O2)C(=O)NS(=O)(=O)C1CC1,2

# Further lines, results first:
row,EC50 [nM],Compound
1,0.5,C=C[C@@H]1C[C@]1(NC(=O)[C@@H]1C[C@@H]2CN1C(=O)[C@H](C1CCCC1)N[C@H](C)CCCC/C=C/c1cccc3c1CN(C3)C(=O)O2)C(=O)NS(=O)(=O)C1CC1
2,12,C=C[C@@H]1C[C@]1(NC(=O)[C@@H]1C[C@@H]2CN1C(=O)[C@H](C(C)C)NC(=O)OCCC/C=C/c1cccc3c1CN(C3)C(=O)O2)C(=O)NS(=O)(=O)C1CC1
3,18,"C=C[C@@H]1C[C@]1(NC(=O)[C@@H]1C[C@@H]2CN1C(=O)C(C(C)C)NC(C(F)(F)F)CCCCCCc1cccc3c1CN(C3)C(=O)O2)C(=O)NS(=O)(=O)C1CC1 (single isomer, unassigned)"
4,14,"C=C[C@@H]1C[C@]1(NC(=O)[C@@H]1C[C@@H]2CN1C(=O)C(C(C)C)NCC(F)(F)CCCCCc1cccc3c1CN(C3)C(=O)O2)C(=O)NS(=O)(=O)C1CC1 (single isomer, unassigned)"
